ChEMBL document CHEMBL4342471, “Discovery of Thieno[2,3-d]pyrimidine-Based Hydroxamic Acid Derivatives as Bromodomain-Containing Protein 4/Histone Deacetylase Dual Inhibitors Induce Autophagic Cell Death in Colorectal Carcinoma Cells” (J Med Chem, 2020)
The source made the active and inactive calls. The rule behind the calls is not given here.

Legend:
[1] = biological target: T1, Bromodomain-containing protein 4 (Homo sapiens, UniProt O60885); experiment: Inhibition of BRD4 in human HCT116 cells assessed as reduction in C-myc level at 0.2 to 0.5 uM measured after 24 hrs by Western blot analysis; assay type: cell-based
SW480 = experiment: Cytotoxicity against human SW480 cells assessed as reduction in cell viability; assay type: functional, cell-based
Summary of the method: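 Antiproliferative IC50 values were measured by MTT assay across a panel of colorectal carcinoma cell lines and normal colorectal epithelial cells.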

Homo sapiens [2] = organism: Homo sapiens; experiment: Inhibition of BRD4/HDAC in human HCT116 cells assessed as inhibition of IL6-JAK-STAT3 signaling pathway by measuring decrease in LIFR expression at 0.5 uM after 24 hrs by Western blot analysis; assay type: cell-based
Summary of the method: (§1)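 HCT-116 cells treated 24 h with 0.5 µM, 5.0 µM or 10 µM test agent depending on compound; OSMR, LIFR and downstream pathway proteins detected by western blot.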

HCT-116 [3] = experiment: Induction of apoptotic cell death in human HCT116 cells assessed as change in nuclear morphology at 0.2 to 0.5 uM after 12 hrs by Hoechst 33258 staining based fluorescence microscopy analysis; assay type: functional
Summary of the method: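 Nuclear morphology was examined by Hoechst 33258 staining in HCT-116 cells after treatment at 0.2 or 0.5 μM.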

Histone deacetylase 7 = biological target: T2, Histone deacetylase 7 (Homo sapiens, UniProt Q8WUI4); experiment: Inhibition of HDAC7 (unknown origin) using biotinylated histone H3 KAc peptide (1 to 21 residues) as substrate by HTRF assay
T2 sequence (Q8WUI4 whole entry): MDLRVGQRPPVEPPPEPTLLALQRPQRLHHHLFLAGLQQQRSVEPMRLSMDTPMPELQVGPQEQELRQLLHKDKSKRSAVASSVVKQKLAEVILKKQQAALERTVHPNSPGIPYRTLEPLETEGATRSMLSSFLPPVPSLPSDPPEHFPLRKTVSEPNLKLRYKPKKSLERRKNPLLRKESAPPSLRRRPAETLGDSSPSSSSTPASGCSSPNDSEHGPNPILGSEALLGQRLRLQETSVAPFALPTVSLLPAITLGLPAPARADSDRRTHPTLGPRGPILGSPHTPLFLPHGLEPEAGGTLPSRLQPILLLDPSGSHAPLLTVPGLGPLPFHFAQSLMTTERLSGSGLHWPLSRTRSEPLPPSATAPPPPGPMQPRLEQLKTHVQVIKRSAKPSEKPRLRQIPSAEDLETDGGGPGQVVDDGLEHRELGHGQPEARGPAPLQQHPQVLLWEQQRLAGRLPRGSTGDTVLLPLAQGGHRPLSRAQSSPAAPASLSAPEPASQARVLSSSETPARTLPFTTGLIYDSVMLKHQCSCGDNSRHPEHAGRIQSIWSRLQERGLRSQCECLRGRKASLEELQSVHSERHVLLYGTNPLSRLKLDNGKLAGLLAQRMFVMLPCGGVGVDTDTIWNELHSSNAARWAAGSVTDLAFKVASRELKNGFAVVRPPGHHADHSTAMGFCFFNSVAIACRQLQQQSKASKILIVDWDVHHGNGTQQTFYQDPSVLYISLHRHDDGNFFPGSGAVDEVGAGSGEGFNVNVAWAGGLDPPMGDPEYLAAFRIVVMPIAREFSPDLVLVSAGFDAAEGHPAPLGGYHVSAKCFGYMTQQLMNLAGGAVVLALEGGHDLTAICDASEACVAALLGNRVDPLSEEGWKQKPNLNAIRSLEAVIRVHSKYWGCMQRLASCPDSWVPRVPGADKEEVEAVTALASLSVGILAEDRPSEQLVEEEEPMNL

Homo sapiens [4] = organism: Homo sapiens; experiment: Inhibition of BRD4/HDAC in human HCT116 cells assessed as increase in caspase 9 cleavage at 0.2 to 0.5 uM measured after 24 hrs by Western blot analysis; assay type: cell-based
[5] = biological target: T1, Bromodomain-containing protein 4; experiment: Inhibition of BRD4 in human HCT116 cells assessed as induction of autophagy by measuring increase in cleavage of LC3-I to LC3-II measured after 24 hrs by Western blot analysis; assay type: cell-based
Histone deacetylase 4 = Histone deacetylase 4 (Homo sapiens, UniProt P56524); experiment: Inhibition of HDAC4 (unknown origin) using biotinylated histone H3 KAc peptide (1 to 21 residues) as substrate by HTRF assay
[6] = biological target: Bromodomain-containing protein 2 (Homo sapiens, UniProt P25440); experiment: Inhibition of human recombinant His-tagged BRD2 BD1 domain expressed in Escherichia coli BL21(DE3)-R3-pRARE2 cells by AlphaScreen assay
Histone deacetylase 9 = Histone deacetylase 9 (Homo sapiens, UniProt Q9UKV0); experiment: Inhibition of HDAC9 (unknown origin) using biotinylated histone H3 KAc peptide (1 to 21 residues) as substrate by HTRF assay
SW-620 = experiment: Antiproliferative activity against human SW620 cells assessed as reduction in cell viability measured after 24 to 48 hrs by MTT assay; assay type: functional, cell-based
HCT-116 [7] = experiment: Antiproliferative activity against human HCT116 cells assessed as reduction in cell viability measured after 24 to 48 hrs by MTT assay; assay type: functional, cell-based
HCT-116 [8] = experiment: Effect on histone H3 expression level in human HCT116 cells at 0.2 to 0.5 uM measured after 24 hrs by Western blot analysis; assay type: functional, cell-based
[9] = Toxicity in BALB/cAnNCrl mouse xenografted with human HCT116 cells assessed as effect on heart morphological changes at 15 to 30 mg/kg, po administered on day 1 to day 19 measured on day 19 by hematoxylin and eosin staining based assay; assay type: organism-based; conditions: in vivo
Summary of the method: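 HCT-116 xenograft mice dosed orally at 15 or 30 mg/kg for 19 days, saline as vehicle control; body weights tracked, and main organs sectioned and H&E-stained at study end.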

[10] = biological target: T1, Bromodomain-containing protein 4; experiment: Inhibition of GST-tagged BRD4 bromodomain (unknown origin) using biotinylated histone H4KAc peptide (1 to 21 residues) as substrate by HTRF assay
Homo sapiens [11] = organism: Homo sapiens; experiment: Inhibition of BRD4/HDAC in human HCT116 cells assessed as inhibition of IL6-JAK-STAT3 signaling pathway by measuring decrease in OSMR expression at 0.5 uM after 24 hrs by Western blot analysis; assay type: cell-based; summary of the method: as §1
HCT-116 [12] = experiment: Induction of apoptosis in human HCT116 cells assessed as apoptotic cells at 0.2 uM by Annexin-V FITC/propidium iodide staining-based flow cytometry (reference value: 6.3 +/- 0.4 %); assay type: functional
[13] = AUC (0 to infinity) in Sprague-Dawley rat at 30 mg/kg, iv administered as bolus dose measured up to 1440 mins by UPLC-QTOF/MS analysis; assay type: ADME, organism-based; parameters: dose 30 mg/kg, route intravenous, time infinity; conditions: in vivo
[14] = biological target: Bromodomain testis-specific protein (Homo sapiens, UniProt Q58F21); experiment: Inhibition of human recombinant His-tagged BRDT BD1 domain expressed in Escherichia coli BL21(DE3)-R3-pRARE2 cells by AlphaScreen assay
[15] = biological target: Bromodomain-containing protein 3 (Homo sapiens, UniProt Q15059); experiment: Inhibition of human recombinant His-tagged BRD3 BD2 domain expressed in Escherichia coli BL21(DE3)-R3-pRARE2 cells by AlphaScreen assay
Chain of Bromodomain-containing protein 3 (Q15059 whole entry, the tested form may be a part): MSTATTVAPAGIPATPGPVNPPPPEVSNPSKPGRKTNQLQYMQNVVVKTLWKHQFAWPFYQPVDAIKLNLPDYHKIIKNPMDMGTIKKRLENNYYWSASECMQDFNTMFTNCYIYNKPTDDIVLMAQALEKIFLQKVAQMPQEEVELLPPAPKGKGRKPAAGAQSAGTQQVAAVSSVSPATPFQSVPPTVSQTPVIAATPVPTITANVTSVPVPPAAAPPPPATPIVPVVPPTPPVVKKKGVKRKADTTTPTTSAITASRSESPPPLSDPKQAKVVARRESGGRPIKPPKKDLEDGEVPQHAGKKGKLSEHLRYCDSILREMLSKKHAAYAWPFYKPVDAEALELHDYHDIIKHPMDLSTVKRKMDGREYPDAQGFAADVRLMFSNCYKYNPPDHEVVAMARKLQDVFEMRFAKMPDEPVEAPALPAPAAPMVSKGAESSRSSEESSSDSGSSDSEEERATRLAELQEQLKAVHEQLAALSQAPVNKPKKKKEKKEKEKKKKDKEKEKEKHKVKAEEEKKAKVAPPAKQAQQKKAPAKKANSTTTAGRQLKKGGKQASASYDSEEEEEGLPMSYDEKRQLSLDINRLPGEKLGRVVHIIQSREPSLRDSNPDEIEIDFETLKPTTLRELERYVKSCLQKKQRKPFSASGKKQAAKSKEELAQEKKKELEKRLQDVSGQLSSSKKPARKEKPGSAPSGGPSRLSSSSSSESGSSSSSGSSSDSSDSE

Chain of Histone deacetylase 9 (Q9UKV0 whole entry, the tested form may be a part): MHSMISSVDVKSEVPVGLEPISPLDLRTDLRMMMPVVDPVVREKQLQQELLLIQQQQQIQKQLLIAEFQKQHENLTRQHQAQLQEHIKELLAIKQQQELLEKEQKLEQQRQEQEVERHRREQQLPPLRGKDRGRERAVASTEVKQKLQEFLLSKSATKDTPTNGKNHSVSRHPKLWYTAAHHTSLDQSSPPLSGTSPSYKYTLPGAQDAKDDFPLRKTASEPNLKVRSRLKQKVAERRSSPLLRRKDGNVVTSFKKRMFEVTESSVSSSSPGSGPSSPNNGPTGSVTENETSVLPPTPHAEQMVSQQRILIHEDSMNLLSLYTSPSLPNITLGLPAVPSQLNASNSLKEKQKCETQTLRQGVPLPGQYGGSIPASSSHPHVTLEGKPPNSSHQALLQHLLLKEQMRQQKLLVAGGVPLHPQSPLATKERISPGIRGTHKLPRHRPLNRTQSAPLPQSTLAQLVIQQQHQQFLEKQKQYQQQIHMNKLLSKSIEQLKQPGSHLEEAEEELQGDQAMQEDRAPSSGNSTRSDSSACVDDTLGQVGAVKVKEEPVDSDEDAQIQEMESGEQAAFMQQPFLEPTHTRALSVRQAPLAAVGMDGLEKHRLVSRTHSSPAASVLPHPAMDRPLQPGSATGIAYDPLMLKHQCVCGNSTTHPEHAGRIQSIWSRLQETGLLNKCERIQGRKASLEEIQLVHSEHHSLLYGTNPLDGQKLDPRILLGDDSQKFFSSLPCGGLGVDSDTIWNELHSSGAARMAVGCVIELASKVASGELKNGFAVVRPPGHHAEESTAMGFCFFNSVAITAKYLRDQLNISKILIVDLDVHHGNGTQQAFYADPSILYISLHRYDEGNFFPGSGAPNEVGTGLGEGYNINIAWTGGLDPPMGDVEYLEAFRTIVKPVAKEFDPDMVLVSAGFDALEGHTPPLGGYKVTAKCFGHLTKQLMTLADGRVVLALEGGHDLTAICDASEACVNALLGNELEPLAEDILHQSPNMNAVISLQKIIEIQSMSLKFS
Chain of Histone deacetylase 4 (P56524 whole entry, the tested form may be a part): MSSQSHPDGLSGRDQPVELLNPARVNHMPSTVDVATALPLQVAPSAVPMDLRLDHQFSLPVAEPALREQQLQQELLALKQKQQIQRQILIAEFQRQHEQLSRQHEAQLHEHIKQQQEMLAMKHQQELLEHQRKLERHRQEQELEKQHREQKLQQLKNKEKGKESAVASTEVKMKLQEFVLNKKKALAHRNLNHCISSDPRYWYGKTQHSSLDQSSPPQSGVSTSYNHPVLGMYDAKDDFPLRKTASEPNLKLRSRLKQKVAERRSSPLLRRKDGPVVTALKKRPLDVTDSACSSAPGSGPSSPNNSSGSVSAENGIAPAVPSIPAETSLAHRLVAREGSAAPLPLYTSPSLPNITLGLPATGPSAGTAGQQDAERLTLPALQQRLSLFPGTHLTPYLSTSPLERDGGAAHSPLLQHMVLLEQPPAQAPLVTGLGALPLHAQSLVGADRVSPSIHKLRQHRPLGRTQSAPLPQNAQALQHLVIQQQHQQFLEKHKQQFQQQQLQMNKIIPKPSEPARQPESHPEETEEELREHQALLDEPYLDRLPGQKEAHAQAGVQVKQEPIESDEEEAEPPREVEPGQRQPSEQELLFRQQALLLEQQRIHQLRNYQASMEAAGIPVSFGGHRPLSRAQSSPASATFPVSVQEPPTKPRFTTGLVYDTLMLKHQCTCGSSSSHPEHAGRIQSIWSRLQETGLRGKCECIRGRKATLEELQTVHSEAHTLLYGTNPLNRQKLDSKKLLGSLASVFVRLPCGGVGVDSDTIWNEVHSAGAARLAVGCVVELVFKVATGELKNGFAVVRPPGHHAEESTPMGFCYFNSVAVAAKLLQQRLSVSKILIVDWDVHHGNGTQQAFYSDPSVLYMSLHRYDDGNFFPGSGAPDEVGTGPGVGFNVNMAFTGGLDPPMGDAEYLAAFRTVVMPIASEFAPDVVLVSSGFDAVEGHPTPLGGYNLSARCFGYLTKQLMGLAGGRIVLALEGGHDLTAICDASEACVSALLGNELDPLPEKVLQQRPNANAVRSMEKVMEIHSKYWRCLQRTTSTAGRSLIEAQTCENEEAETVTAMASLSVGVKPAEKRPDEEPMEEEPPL
Chain of Bromodomain-containing protein 2 (P25440 whole entry, the tested form may be a part): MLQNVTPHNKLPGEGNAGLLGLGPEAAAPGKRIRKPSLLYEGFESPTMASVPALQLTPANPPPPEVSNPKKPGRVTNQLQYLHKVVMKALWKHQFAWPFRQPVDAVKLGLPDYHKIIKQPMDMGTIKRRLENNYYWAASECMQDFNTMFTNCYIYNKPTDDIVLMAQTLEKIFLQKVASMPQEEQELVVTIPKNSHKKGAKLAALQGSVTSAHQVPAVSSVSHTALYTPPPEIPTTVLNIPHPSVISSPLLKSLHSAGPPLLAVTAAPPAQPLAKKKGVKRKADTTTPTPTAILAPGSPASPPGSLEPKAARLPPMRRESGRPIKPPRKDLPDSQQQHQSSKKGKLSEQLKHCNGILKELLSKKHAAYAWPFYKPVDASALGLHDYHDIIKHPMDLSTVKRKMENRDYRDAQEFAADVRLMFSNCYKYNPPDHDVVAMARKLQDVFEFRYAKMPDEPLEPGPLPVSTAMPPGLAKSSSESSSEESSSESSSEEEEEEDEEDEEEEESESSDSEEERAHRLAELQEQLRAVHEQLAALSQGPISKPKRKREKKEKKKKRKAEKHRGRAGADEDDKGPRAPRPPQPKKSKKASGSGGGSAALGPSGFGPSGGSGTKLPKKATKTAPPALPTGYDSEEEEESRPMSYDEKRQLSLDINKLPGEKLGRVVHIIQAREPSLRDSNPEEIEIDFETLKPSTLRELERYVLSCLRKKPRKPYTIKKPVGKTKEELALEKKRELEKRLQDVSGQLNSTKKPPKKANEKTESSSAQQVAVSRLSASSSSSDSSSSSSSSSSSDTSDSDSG

Cc1cc(-c2nc3sc4c(c3c(=O)[nH]2)CCN(C)C4)cc(C)c1OCCCCCC(=O)NO
inhibition [1]: Active
Activity (SW480): Active
inhibition (Homo sapiens [2]): Active
Activity (HCT-116 [3]): Active
IC50 (Histone deacetylase 7): > 10 µM
inhibition (Homo sapiens [4]): Active
inhibition [5]: Dose-dependent effect
IC50 (Histone deacetylase 4): > 10 µM
IC50 [6]: 16.4 µM
IC50 (Histone deacetylase 9): > 10 µM
IC50 (SW-620): 1.78 µM
IC50 (HCT-116 [7]): 0.45 µM
Activity (HCT-116 [8]): inactive
Activity [9]: Non-Toxic
IC50 [10]: 0.71 µM
inhibition (Homo sapiens [11]): Active
Activity (HCT-116 [12]): 33.2%
AUC(0-inf) [13]: 156 µg·h/mL
IC50 [14]: > 20 µM
IC50 [15]: > 20 µM
